Calls of active or inactive are those of the source. No cut-off for these calls is given here.
Columns and labels:
Dengue virus = test: Inhibition of Dengue virus NS2B-NS3 serine protease expressed in Escherichia coli BL 21 (DE3) at 50 uM preincubated for 15 mins before substrate addition measured after 15 mins by fluorimetric analysis
Summary of the method: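 Recombinant NS2B hydrophilic cofactor linked through a glycine linker to NS3pro, His-purified on Ni2+ resin. Enzyme preincubated 15 min with inhibitor at 50 μM. Internally quenched substrate added to 50 μM final. Fluorescence read at ex 320/em 405 nm for 15 min, with initial slope per second as activity. Triplicate runs averaged.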

dengue virus type 2 [1] = test: Antiviral activity against Dengue virus 2 infected in human Huh-7 cells assessed as inhibition of viral replication at 1 to 25 uM treated 4 hrs after infection measured after 24 hrs by reporter gene assay; assay type: functional, organism-based
[2] = biological target: Genome polyprotein (West Nile virus) (UniProt P06935); test: Inhibition of West Nile virus NS2B-NS3 serine protease at 50 uM preincubated for 15 mins before substrate addition measured after 15 mins by fluorimetric analysis
Genome polyprotein (West Nile virus), sequence (P06935 whole entry): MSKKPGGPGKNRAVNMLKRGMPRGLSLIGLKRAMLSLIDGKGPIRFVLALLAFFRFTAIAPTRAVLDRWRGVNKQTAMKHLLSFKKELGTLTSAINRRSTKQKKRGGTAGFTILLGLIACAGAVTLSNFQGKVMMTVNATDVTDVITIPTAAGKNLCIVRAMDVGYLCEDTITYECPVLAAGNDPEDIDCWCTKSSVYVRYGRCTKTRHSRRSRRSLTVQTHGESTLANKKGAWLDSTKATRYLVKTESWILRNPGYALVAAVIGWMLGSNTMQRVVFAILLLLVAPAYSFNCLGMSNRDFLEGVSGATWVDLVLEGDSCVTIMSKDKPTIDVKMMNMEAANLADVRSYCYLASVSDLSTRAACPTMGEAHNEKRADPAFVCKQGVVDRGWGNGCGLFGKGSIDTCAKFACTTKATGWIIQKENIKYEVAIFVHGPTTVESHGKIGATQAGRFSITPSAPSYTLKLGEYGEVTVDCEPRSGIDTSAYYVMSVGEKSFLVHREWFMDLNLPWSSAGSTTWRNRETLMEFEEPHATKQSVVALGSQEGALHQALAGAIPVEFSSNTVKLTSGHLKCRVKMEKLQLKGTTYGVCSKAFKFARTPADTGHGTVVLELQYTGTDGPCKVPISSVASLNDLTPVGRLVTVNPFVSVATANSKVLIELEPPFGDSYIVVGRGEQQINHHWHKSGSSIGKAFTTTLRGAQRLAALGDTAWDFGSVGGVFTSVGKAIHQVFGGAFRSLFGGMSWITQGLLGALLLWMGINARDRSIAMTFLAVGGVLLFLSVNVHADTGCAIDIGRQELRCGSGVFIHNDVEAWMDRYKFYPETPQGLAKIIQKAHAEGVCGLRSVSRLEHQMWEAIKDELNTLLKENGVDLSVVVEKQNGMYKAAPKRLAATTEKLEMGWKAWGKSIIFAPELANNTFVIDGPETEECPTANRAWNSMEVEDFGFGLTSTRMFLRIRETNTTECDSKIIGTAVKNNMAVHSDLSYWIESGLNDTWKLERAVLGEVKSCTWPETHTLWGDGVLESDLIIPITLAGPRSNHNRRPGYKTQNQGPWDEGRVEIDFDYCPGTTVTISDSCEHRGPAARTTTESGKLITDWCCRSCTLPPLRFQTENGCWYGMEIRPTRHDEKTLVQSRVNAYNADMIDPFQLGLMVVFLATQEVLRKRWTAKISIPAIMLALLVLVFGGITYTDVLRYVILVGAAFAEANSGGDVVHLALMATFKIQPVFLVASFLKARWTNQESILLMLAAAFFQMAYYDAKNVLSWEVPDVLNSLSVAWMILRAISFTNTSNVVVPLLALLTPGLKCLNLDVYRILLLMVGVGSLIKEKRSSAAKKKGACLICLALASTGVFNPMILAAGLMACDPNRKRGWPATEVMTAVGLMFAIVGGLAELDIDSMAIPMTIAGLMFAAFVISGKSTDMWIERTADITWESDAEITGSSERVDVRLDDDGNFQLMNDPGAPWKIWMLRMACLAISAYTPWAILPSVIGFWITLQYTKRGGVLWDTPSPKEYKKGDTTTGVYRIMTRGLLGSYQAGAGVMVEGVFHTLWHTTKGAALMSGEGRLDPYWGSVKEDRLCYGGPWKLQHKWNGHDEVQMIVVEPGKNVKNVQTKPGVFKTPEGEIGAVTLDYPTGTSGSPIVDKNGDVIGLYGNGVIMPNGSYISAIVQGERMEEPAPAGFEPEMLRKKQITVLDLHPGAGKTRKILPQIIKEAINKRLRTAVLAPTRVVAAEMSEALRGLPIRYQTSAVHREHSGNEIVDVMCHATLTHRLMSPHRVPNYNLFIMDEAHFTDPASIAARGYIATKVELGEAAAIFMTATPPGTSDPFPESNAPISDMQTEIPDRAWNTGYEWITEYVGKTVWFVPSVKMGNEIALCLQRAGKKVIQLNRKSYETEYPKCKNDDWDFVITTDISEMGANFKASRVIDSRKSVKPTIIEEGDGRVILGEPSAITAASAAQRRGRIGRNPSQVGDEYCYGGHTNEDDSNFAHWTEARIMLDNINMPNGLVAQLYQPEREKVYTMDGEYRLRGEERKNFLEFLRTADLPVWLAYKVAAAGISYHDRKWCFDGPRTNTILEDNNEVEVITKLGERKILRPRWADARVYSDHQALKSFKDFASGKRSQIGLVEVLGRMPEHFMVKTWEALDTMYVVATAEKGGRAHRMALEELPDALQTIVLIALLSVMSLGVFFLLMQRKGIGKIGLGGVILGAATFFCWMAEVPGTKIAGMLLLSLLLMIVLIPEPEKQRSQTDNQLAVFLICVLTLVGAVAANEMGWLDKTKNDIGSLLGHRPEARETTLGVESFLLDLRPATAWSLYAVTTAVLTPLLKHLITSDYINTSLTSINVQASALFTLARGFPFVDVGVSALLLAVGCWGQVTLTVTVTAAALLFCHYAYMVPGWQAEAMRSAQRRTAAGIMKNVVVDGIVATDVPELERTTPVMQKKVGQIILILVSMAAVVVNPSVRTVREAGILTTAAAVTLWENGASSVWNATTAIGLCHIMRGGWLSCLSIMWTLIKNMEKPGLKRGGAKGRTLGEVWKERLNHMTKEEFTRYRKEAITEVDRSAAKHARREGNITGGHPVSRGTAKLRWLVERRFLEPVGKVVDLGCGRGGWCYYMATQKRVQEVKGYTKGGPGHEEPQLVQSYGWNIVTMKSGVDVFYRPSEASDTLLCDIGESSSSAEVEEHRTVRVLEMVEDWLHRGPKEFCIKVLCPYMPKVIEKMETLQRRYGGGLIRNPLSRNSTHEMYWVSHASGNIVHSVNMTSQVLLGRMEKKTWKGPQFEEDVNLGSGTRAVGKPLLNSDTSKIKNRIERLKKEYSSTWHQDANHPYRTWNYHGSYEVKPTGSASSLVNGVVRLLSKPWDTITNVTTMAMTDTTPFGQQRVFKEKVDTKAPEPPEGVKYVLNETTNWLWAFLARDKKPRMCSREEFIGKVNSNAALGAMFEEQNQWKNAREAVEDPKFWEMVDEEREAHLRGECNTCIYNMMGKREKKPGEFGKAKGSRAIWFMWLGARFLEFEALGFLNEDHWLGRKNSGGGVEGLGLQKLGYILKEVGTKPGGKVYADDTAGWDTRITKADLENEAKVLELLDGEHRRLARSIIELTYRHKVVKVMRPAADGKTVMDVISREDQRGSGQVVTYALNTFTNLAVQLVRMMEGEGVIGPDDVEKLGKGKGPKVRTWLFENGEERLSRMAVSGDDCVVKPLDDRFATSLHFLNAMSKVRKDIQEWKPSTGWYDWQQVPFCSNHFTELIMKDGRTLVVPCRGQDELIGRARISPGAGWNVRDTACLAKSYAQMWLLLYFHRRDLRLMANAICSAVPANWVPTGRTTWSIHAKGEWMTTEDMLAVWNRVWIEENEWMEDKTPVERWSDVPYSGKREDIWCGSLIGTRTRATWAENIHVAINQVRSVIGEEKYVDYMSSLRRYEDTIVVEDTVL
Summary of the method: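 WNV NS2B-NS3 protease at 150 nM final, preincubated 15 min with inhibitor at 50 μM. Abz-GLKRGG-3-(NO2)Y internally quenched substrate added to 50 μM final. Continuous fluorescence read for 15 min, with initial slope per second as activity.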

[3] = biological target: Prothrombin (Homo sapiens) (UniProt P00734); test: Inhibition of thrombin at 25 uM preincubated for 15 mins before Boc-Val-Pro-Arg-AMC substrate addition measured after 10 mins by microtiter fluorescence plate reader analysis
dengue virus type 2 [4] = test: Antiviral activity against Dengue virus 2 infected in human Huh-7 cells assessed as reduction of viral titers at non-cytotoxic concentration after 24 hrs by reporter gene assay relative to control; assay type: functional
Summary of the method: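 Huh-7 cells were infected with wild-type DenV-2 at an MOI of 1 TCID50 per cell. Compounds were added to the supernatants 4 h post-infection, with 1% final DMSO as the diluent control. Infectious titers were determined 24 h post-infection by limiting-dilution assay, with three independent experiments. Cytotoxicity was measured in Huh-7-Fluc cells after 48 h at 37 °C by luciferase read-out and visual inspection.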

Huh-7 = test: Cytotoxicity against human HuH7 cells assessed as reduction of cell viability at up to 100 uM after 48 hrs by luciferase assay; assay type: cell-based; conditions: huh-7, 48 h
Summary of the method: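 Huh-7-Fluc cells exposed to compounds up to 100 μM for 48 h at 37 °C, 5% CO2. Cells then lysed and luciferase activity read as a surrogate of viability, alongside visual inspection of cells.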

SMILES	inhibition (Dengue virus) [%]	other results
CC(C)(C)NC(=O)C(=O)/C=C/c1cccs1	27.6	–
O=C(/C=C/c1ccccc1)C(=O)NCc1ccccc1	14.6	–
CNC(=O)C(=O)/C=C/c1ccccc1	26.9	–
O=C(/C=C/c1ccccc1)C(=O)NC1CCCCC1	14.5	–
CC(C)(C)NC(=O)C(=O)/C=C/c1ccc(C#N)cc1	13.5	–
CC(C)(C)NC(=O)C(=O)/C=C/c1ccc([N+](=O)[O-])cc1	12.7	–
CC(C)(C)NC(=O)C(=O)/C=C/c1ccc(O)cc1	37.6	inhibition [2]: 31.4%; inhibition [3]: 17.3%
O=C(/C=C/c1ccccc1)C(=O)N1CCOCC1	30.8	–
COc1ccc(/C=C/C(=O)C(=O)NC(C)(C)C)cc1OC	36.1	Activity (dengue virus type 2 [1]): Active; inhibition [2]: 31%; inhibition [3]: 22.5%
CC(C)(C)NC(=O)C(=O)/C=C/c1c[nH]c2ccccc12	39.1	Activity (dengue virus type 2 [1]): Active; inhibition [2]: 40.6%; fold change (FC) (dengue virus type 2 [4]): 1000; inhibition [3]: 16.9%; Activity (Huh-7): Non-toxic
CC(C)(C)NC(=O)C(=O)/C=C/c1ccccc1[N+](=O)[O-]	12.9	–
CC(C)NC(=O)C(=O)/C=C/c1ccccc1	23.8	–
O=C(/C=C/c1ccccc1)C(=O)NCc1ccncc1	29.9	–
CC(C)(C)NC(=O)C(=O)/C=C/c1ccc(Br)cc1	15.1	–
CC(C)(C)NC(=O)C(=O)c1ccccc1	6.9	–
CC(C)(C)NC(=O)C1(/C=C/c2ccccc2)CO1 (stereo unspecified)	12.6	inhibition [2]: 20.3%; inhibition [3]: 12.1%
O=C(/C=C/c1ccccc1)C(=O)NCC1CCCO1 (stereo unspecified)	28.9	–
C/C(=C\C(=O)C(=O)NC(C)(C)C)c1ccccc1	19.6	–
COc1ccc(/C=C/C(=O)C(=O)NC(C)(C)C)c(OC)c1OC	27.8	–
CC(C)(C)NC(=O)C(=O)C1CC1c1ccccc1 (stereo unspecified)	7.4	–
Cn1cc(/C=C/C(=O)C(=O)NC(C)(C)C)c2ccccc21	31.3	–
CN(C)C(=O)C(=O)/C=C/c1ccccc1	29	–
CC(NC(=O)C(=O)/C=C/c1ccccc1)c1ccccc1 (stereo unspecified)	0	inhibition [2]: 12.2%; inhibition [3]: 5.1%
CC(=O)OCCNC(=O)C(=O)/C=C/c1ccccc1	35.8	inhibition [2]: 29.8%; inhibition [3]: 16.3%
CC(C)(C)NC(=O)C(=O)/C=C/c1cccc([N+](=O)[O-])c1	9.6	–
CC(=O)Nc1ccc(/C=C/C(=O)C(=O)NC(C)(C)C)cc1	32.9	–
CN(C)c1ccc(/C=C/C(=O)C(=O)NC(C)(C)C)cc1	13.8	inhibition [2]: 33.9%; inhibition [3]: 28.9%

Further lines, with some results ahead:

inhibition (Dengue virus) [%]	SMILES	other results
23.3	COc1ccccc1/C=C/C(=O)C(=O)NC(C)(C)C	–
8.2	CC(C)(C)NC(=O)C(O)/C=C/c1ccccc1 (stereo unspecified)	–
17.8	COc1cccc(/C=C/C(=O)C(=O)NC(C)(C)C)c1	–
18.4	CC(C)(C)NC(=O)C(=O)/C=C/c1ccncc1	–
0	CC(C)(C)NC(=O)C(=O)CCc1ccccc1	Activity (dengue virus type 2 [1]): inactive
23.3	CC(C)(C)NC(=O)C(=O)/C=C/c1cccnc1	–
20.4	CC(C)(C)NC(=O)C(=O)Cc1ccccc1	–
25.5	CC(C)c1ccc(/C=C/C(=O)C(=O)NC(C)(C)C)cc1	–
16.7	COc1ccc(/C=C/C(=O)C(=O)NC(C)(C)C)cc1	inhibition [2]: 27.3%; inhibition [3]: 14.2%
40.6	CC(C)(C)NC(=O)C(=O)/C=C/c1ccc(N)cc1	inhibition [2]: 39.5%; inhibition [3]: 21.1%
26.3	CC(C)(C)NC(=O)C(=O)/C=C/c1ccccc1	inhibition [2]: 20%; inhibition [3]: 19.6%
4.4	CCC/C=C/C(=O)C(=O)NC(C)(C)C	–
29.4	O=C(/C=C/c1ccccc1)C(=O)NCc1ccccn1	–
16.8	CC(C)(C)NC(=O)C(=O)/C=C/c1cccc(F)c1	–
15.9	CC(C)(C)NC(=O)C(=O)/C=C/c1ccc(Cl)cc1	inhibition [2]: 6.3%; inhibition [3]: 6.7%
27.7	CC(C)(C)NC(=O)C(=O)/C=C/c1ccccn1	–
21.5	CC(C)(C)NC(=O)C(=O)C1CCCCC1	–
35.1	COC(=O)[C@H](CO)NC(=O)C(=O)/C=C/c1ccccc1	inhibition [2]: 27.5%; inhibition [3]: 12.6%
15.2	CNC(=O)/C=C/c1ccccc1	–
8.9	CC(C)(C)NC(=O)C(=O)/C=C/c1ccc2ccccc2c1	–
25.6	C/C(=C\c1ccccc1)C(=O)C(=O)NC(C)(C)C	inhibition [2]: 0%; inhibition [3]: 5.7%
29.8	CC(=O)n1cc(/C=C/C(=O)C(=O)NC(C)(C)C)c2ccccc21	–
25.9	CCCCCNC(=O)C(=O)/C=C/c1ccccc1	–
31.2	O=C(/C=C/c1ccccc1)C(=O)NC1CC1	inhibition [2]: 20%; inhibition [3]: 17.1%
26.1	O=C(/C=C/c1ccccc1)C(=O)NCCO	–
23.9	CC(C)(C)NC(=O)C(=O)/C=C/c1ccc(F)cc1	–
